Results published in ChEMBL document CHEMBL1135922, “A common mechanism underlying promiscuous inhibitors from virtual and high-throughput screening” (J Med Chem, 2002).

Experiment: Aggregates forming ability by dynamic light scattering(DLS).
Outline: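 Compound from 10 mM DMSO stock diluted into filtered KPi (5, 50 or 500 mM); dynamic light scattering at 90° detector angle, 25 °C, argon-ion laser at 514.4 nm (helium-neon 632.8 nm for dyes absorbing at 514.4 nm). Mean particle diameter by cumulant analysis; scattering intensity recorded. Each value from four or more independent measurements.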

| Structure (SMILES) | DLS Concentration |
| --- | --- |
| O=C(O)c1cc(-c2ccc(Cl)cc2)nc(-c2ccc(-c3ccccc3)cc2)c1 | 80 µM |
| Oc1ccc(-c2csc(Nc3ccc(F)cc3F)n2)cc1O | 300 µM |
| C(=C1c2ccccc2-c2ccccc21)C1CCCNC1 (stereo not given) | 100 µM |
| Cc1cc(Cl)cc2c1C(=O)/C(=C1/Sc3cc(Cl)cc(C)c3C1=O)S2 | 20 µM |
| CC(C)(C)c1ccc(-c2cc(C(=O)O)cc(-c3ccc(Cl)c(Cl)c3)n2)cc1 | 50 µM |
| O=C(Nc1nnc(Sc2nc3cc(Cl)ccc3s2)s1)c1cccs1 | 15 µM |
| O=C(N/N=C/c1ccccc1O)C(=O)N/N=C/c1ccccc1O | 10 µM |
| CCCCCCC(Oc1ccc(S(=O)(=O)c2ccc(OCc3ccccc3)cc2)cc1)C(=O)O (stereo not given) | 500 µM |
| Oc1ccc(/N=N/c2ccc(Br)cc2)cc1 | 10 µM |
| O=C1Nc2ccccc2/C1=C/c1ccc(-c2cccs2)s1 | 20 µM |
| CC(C)c1ccc(/C=C2/C(=O)Nc3ccccc32)cc1 | 10 µM |
| COc1ccc2c(c1)CC[C@@H]1[C@@H]2CC[C@]2(C)[C@@H](NCCNc3ccc([N+](=O)[O-])cn3)CC[C@@H]12 | 40 µM |
| CC(C)(C)c1cc(/C=C2/C(=O)Nc3ncccc32)cc(C(C)(C)C)c1O | 10 µM |
| Nc1c(/N=N/c2ccc(-c3ccc(/N=N/c4cc(S(=O)(=O)O)c5ccccc5c4N)cc3)cc2)cc(S(=O)(=O)O)c2ccccc12 | 750 µM |
| O=C1C(I)=CC(=C(c2cc(I)c(O)c(I)c2)c2ccccc2C(=O)O)C=C1I | 10 µM |
| CN(C)c1ccc(/C=C2/C(=O)Nc3ccccc32)cc1 | 30 µM |
| OB(O)c1cc2ccccc2s1 | 100 µM |
| Oc1oc(/C=N/c2ccc(Oc3ccccc3)cc2)c2ccccc12 | 100 µM |
| COC1CC[C@@]2(C)[C@@H](CC[C@@H]3[C@@H]2[C@@H](O)C[C@]2(C)[C@@H](NCCN)CC[C@@H]32)C1 (stereo not given in full) | 100 µM |
| CCCCc1ccc(-c2cc(C(=O)O)cc(-c3ccc(Cl)cc3)n2)cc1 | 50 µM |
| CC(C)CC(Oc1ccc(OC(=O)c2cc(-c3ccc(Cl)cc3)nc(-c3ccc(Cl)cc3)c2)cc1)C(=O)O (stereo not given) | 50 µM |
| O=C1C2C(C(=O)N1Nc1ccc([N+](=O)[O-])cc1[N+](=O)[O-])[C@@]1(Cl)C(Cl)=C(Cl)[C@]2(Cl)C1(Cl)Cl (stereo not given in full) | 15 µM |
| COc1ccc2c(c1)CC[C@@H]1[C@@H]2CC[C@]2(C)[C@@H](NCCCc3ccccc3)CC[C@@H]12 | 100 µM |
| Oc1ccc(/N=N/c2cccc(Br)c2)cc1 | 500 µM |
| O=C1OC2(c3cc(I)c(O)c(I)c3Oc3c2cc(I)c(O)c3I)c2c(Cl)c(Cl)c(Cl)c(Cl)c21 | 500 µM |
| O=C(O)COc1ccc(/N=N/c2ccc3cc(Br)ccc3c2O)cc1 | 20 µM |
| Cc1ccc(-c2cc(C(=O)O)cc(-c3ccc4ccccc4c3)n2)cc1 | 500 µM |
| O=S(=O)(O)c1cccc2cccc(Nc3ccccc3)c12 | 1000 µM |
| O=C1Nc2ccccc2/C1=C\c1ccc2c(c1O)CCCC2 | 40 µM |
| O=C(O)c1cc(-c2ccc(Cl)cc2)nc(-c2ccc(Sc3ccc(Cl)cc3)cc2)c1 | 50 µM |
